Laboratory results published in article PMC3674282 (Nature Communications, 2013).
Numbering of substitutions follows the chain as printed.

Columns and labels:
Ac-AChBP [1] = target: T1, Ac-AChBP (Aplysia californica, UniProt Q8WSF8); experiment: affinity by tryptophan fluorescence quenching; assay type: binding
T1 sequence (Q8WSF8 20-236): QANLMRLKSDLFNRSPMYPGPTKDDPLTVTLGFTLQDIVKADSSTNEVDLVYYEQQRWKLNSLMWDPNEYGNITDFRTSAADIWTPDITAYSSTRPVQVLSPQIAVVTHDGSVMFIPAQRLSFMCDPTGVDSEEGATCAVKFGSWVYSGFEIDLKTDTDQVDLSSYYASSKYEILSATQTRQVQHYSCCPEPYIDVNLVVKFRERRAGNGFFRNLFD
Outline: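 Untagged wild-type Ac-AChBP, purified from Sf21 insect cells, at 1 μM in binding sites, equilibrated with a dilution series of test compound for 1 h. Tryptophan fluorescence read on a plate reader: excitation 280 nm, emission 340 nm (slit 8 nm). Data normalised and pKi obtained by fitting a sigmoidal dose–response curve.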

Ac-AChBP [2] = target: T1, Ac-AChBP; experiment: titration of AO with Ac-AChBP by AO fluorescence quenching; assay type: binding; conditions: AO 100 μM titrated with Ac-AChBP, absence of nicotine
Outline: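 Test compound at 100 μM was titrated with increasing Ac-AChBP. Its own fluorescence was monitored with excitation at 495 nm and emission at 525 nm (slit 10 nm). A competition arm, where indicated, included 1 mM nicotine.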

Ac-AChBP [3] = target: T1, Ac-AChBP; experiment: isothermal titration calorimetry; assay type: binding; conditions: 25°, PBS
Outline: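 The protein was dialysed into PBS and the test compound was dissolved in the same buffer. Titrations ran on a VP-ITC microcalorimeter at 25°. Heat of dilution from ligand titrated into buffer alone was subtracted as background. Data were fitted by non-linear least squares to a one-set-of-sites model.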

human α7 nAChRs = human α7 nAChRs (Homo sapiens, UniProt P36544); experiment: electrophysiology on Xenopus oocytes expressing human α7 nAChR; assay type: cell-based
Sequence of human α7 nAChRs (P36544 23-502): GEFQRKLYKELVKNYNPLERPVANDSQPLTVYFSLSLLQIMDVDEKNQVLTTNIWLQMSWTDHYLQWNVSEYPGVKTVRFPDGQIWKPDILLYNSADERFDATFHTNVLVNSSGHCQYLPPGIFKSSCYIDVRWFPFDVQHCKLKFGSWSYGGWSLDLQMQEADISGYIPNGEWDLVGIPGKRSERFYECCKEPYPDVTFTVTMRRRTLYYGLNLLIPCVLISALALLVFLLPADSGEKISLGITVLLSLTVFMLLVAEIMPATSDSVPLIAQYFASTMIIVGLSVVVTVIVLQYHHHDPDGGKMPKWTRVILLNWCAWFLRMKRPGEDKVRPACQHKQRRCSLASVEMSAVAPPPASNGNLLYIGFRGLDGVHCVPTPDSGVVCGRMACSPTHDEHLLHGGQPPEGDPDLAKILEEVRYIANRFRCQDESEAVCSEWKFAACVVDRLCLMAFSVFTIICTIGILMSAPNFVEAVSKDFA

solubility = assay type: physicochemical; conditions: in words
Ac-AChBP [4] = target: T1, Ac-AChBP; experiment: biochemical; assay type: binding
human α7 nAChR = human α7 nAChR (Homo sapiens, UniProt P36544); experiment: radioligand displacement; assay type: binding
Sequence of human α7 nAChR (P36544 23-502): as above
Outline: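 SH-SY5Y neuroblastoma cells expressing human α7 nAChR were washed three times, stored as frozen pellets at −80 °C, then resuspended in ice-cold buffer and sonicated. Incubation used PBS/20 mM Tris pH 7.4/0.05% Tween, test compound at 10−3–10−11 M and [3H]MLA at 2 nM final, for 1.5 h at room temperature with shaking and protected from light. Bound label was collected on PEI-pretreated GF/C filters, washed with ice-cold 50 mM Tris pH 7.4 and counted. Curves were fitted by non-linear least squares; mean±s.e.m. of ≥3 independent experiments.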

Ac-AChBP Y186A = target: T2, Ac-AChBP Y186A (Aplysia californica, UniProt Q8WSF8, Y205A); experiment: radioligand displacement on mutant Ac-AChBP Y186A; assay type: binding; conditions: Y186 mutated to alanine
T2 sequence (Q8WSF8 20-236 Y205A): T1 sequence (Q8WSF8 20-236) with Y186A

Ac-AChBP Y193A = target: T3, Ac-AChBP Y193A (Aplysia californica, UniProt Q8WSF8, Y212A); experiment: radioligand displacement on mutant Ac-AChBP Y193A; assay type: binding; conditions: Y193 mutated to alanine
T3 sequence (Q8WSF8 20-236 Y212A): T1 sequence (Q8WSF8 20-236) with Y193A

Ac-AChBP [5] = target: T1, Ac-AChBP; experiment: equilibrium titration of binding sites by tryptophan fluorescence quenching; conditions: Ac-AChBP 20 μM binding sites
Outline: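 Ac-AChBP (20 μM in binding sites) was titrated with rising test compound until quenching fell below 8%. Tryptophan emission was read at 340 nm with excitation at 280 nm. Stoichiometry came from a straight line fitted through the average of the plateau points.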

Compound: CN(C)c1ccc2cc3ccc(N(C)C)cc3nc2c1 [AO, acridine orange]
- Ki (Ac-AChBP [1]): 1.58 µM
- stoichiometric ratio at which Ac-AChBP quenched AO fluorescence (Ac-AChBP [2]): 0.3
- stoichiometric ratio (n) by ITC (Ac-AChBP [3]; 0.5 mM ligand into 20 μM Ac-AChBP): 3–4
- Kd (Ac-AChBP [3]; Kd by ITC): 1.86 µM
- IC50 (human α7 nAChRs): 7.3 µM
- solubility (solubility): highly soluble

Compound: Cc1cc(C)nc(C(=N)Nc2nc(-c3ccccn3)cc3ccccc23)n1 [VUF9432, 4,6-dimethyl-N-(3-(pyridin-2-yl)isoquinoline-1-yl)-pyrimidine-2-carboximidamide]
- Ki (Ac-AChBP [4]): 11 µM
- pKi for α7 nAChR (human α7 nAChR; [3H]MLA displacement, radioligand not fully displaced): around five
- displacement of [3H]MLA at the highest concentration tested (human α7 nAChR; highest concentration tested): not fully displaced
- affinity for Ac-AChBP Y186A mutant (Ac-AChBP Y186A): loss of affinity
- affinity for Ac-AChBP Y193A mutant (Ac-AChBP Y193A): loss of affinity
- stoichiometric ratio ligand/AChBP (ligands per protomer/binding site) (Ac-AChBP [5]): three
- effect on α7 nAChR expressed in oocytes (human α7 nAChRs; data not shown): did not observe any effect
- solubility (solubility): not very soluble

Compound: Nc1nc(-c2ccccn2)cc2ccccc12 [compound 2, 1-Amino-3-(2-pyridyl)isoquinoline]
- stoichiometric ratio ligand/AChBP (ligands per protomer/binding site) (Ac-AChBP [5]): multiple copies

Compound: Nc1nc(-c2cccnc2)cc2ccccc12 [compound 3, 1-Amino-3-(3-pyridyl)isoquinoline]
- stoichiometric ratio ligand/AChBP (ligands per protomer/binding site) (Ac-AChBP [5]): multiple copies
